Source: ChEMBL document CHEMBL4229376, “Optimization of the pharmacokinetic properties of potent anti-trypanosomal triazine derivatives” (Eur J Med Chem, 2018)
Activity calls are given as the source filed them. No cut-off for these calls is given here.

How the values were obtained:
[1] = Drug metabolism in human liver microsomes assessed as UGT mediated compound […] by measuring parent compound remaining at 5 uM after 30 mins in presence of UDPGA by UPLC/MS/ESI analysis; type: ADME; conditions: read-out: Stability
Trypanosoma cruzi = assay: Antitrypanosomal activity against nifurtimox-sensitive Trypanosoma cruzi Tulahuen CL2 infected in human MRC5 SV2 cells assessed as reduction in parasite burden after 168 hrs by CPRG and Nonidet based spectrophotometric analysis; type: functional, organism-based; conditions: Tulahuen CL2, MRC-5 SV2, 168 h
[2] = Drug uptake in Swiss mouse blood at 50 mg/kg, po administered as single dose after 1 hr by UPLC/MS/ESI analysis; type: ADME, organism-based; conditions: whole blood, read-out: Drug uptake
Method in brief: (§1)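 Mice were given the compound orally as a single dose of either 25 or 50 mg/kg, one group per dose. Plasma concentrations were followed over time up to 24 h, and the pharmacokinetic parameters were derived from the concentration-time profile.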

[3] = Drug metabolism in mouse liver microsomes assessed as CYP450 mediated compound […] by measuring parent compound remaining at 5 uM after 60 mins in presence of NADPH by UPLC/MS/ESI analysis; type: ADME; conditions: read-out: Stability
[4] = Drug metabolism in human liver microsomes assessed as CYP450 mediated compound […] by measuring parent compound remaining at 5 uM after 30 mins in presence of NADPH by UPLC/MS/ESI analysis; type: ADME; conditions: read-out: Stability
Peritoneal macrophage = assay: Cytotoxicity against mouse primary peritoneal macrophages after 72 hrs by resazurin dye-based fluorimetric analysis; type: cell-based
[5] = Drug uptake in Swiss mouse blood at 25 mg/kg, po administered as single dose after 24 hrs by UPLC/MS/ESI analysis; type: ADME, organism-based; conditions: whole blood, read-out: Drug uptake; method in brief: as §1
[6] = Cytotoxicity against human MRC5 SV2 cells after 72 hrs by resazurin dye-based fluorimetric analysis; type: cell-based; conditions: MRC-5 SV2, 72 h
[7] = test system: Trypanosoma brucei brucei; assay: Antitrypanosomal activity against Trypanosoma brucei brucei Squib 427 infected in Swiss mouse assessed as mean survival days at 50 mg/kg, po bid for 5 days; type: functional
Method in brief: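 Acute mouse infection model with T. b. brucei. Dosing ran for 5 days after infection, orally or intraperitoneally, once or twice daily. Groups were 3 mice each, with vehicle-treated infected controls. The read-out was mean survival time in days, plus the number of survivors on day 14 post-infection.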

[8] = Protein binding in mouse plasma at 10 uM after 6 hrs by equilibrium dialysis and LC-MS analysis; type: ADME, cell-free; conditions: read-out: PPB (converted)
[9] = test system: Trypanosoma brucei brucei; assay: Antitrypanosomal activity against Trypanosoma brucei brucei Squib 427 infected in Swiss mouse assessed as mouse survival at 50 mg/kg, po bid for 5 days and measured on day 14 post infection; type: functional, organism-based
Method in brief: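 Acute T. b. brucei mouse infection model. Dosing was PO or IP at 10–50 mg/kg, once (SID) or twice (BID) daily for 5 days after infection, with 3 mice per group. […] Read-outs were mean survival time and survivors on day 14 post infection.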

[10] = Drug metabolism in human liver microsomes assessed as CYP450 mediated compound […] by measuring parent compound remaining at 5 uM after 60 mins in presence of NADPH by UPLC/MS/ESI analysis; type: ADME; conditions: read-out: Stability
Mus musculus = assay: Apparent volume of distribution in Swiss mouse at 25 mg/kg, po administered as single dose after 24 hrs by UPLC/MS/ESI analysis; type: ADME, organism-based; conditions: in vivo
Method in brief: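 Mice in groups received one oral dose of 25 or 50 mg/kg. Plasma concentrations were followed over time up to 24 h, and PK parameters including T1/2 were derived from the concentration–time profile.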

**Q.** For Nc1nc(Nc2ccc(F)cc2)nc(Oc2ccc(F)cc2)n1, which remaining at 0.5 h, 5 µM [1] is on record?
**A.** 97%

**Q.** What about the IC50 (Trypanosoma cruzi) of the same compound?
**A.** > 64 µM

**Q.** And the concentration at 1 h [2]?
**A.** 1730 ng/mL

**Q.** And the remaining at 1 h, 5 µM [3]?
**A.** 74%

**Q.** And the remaining at 0.5 h, 5 µM [4]?
**A.** 85%

**Q.** What about the IC50 (Peritoneal macrophage) of the same compound?
**A.** > 64 µM

**Q.** What about the concentration at 24 h [5] of the same compound?
**A.** 50 ng/mL

**Q.** What about the IC50 [6] of the same compound?
**A.** > 64 µM

**Q.** And the MST [7]?
**A.** 5.7 days

**Q.** And the fraction unbound at 6 h, 10 µM [8]?
**A.** 0.023

**Q.** And the Activity [9]?
**A.** inactive

**Q.** And the remaining at 1 h, 5 µM [10]?
**A.** 65%

**Q.** And the Vz (Mus musculus)?
**A.** 26.7 L
